Experimental data as given in ChEMBL document CHEMBL3994591, “Novel ferulic amide derivatives with tertiary amine side chain as acetylcholinesterase and butyrylcholinesterase inhibitors: The influence of carbon spacer length, alkylamine and aromatic group” (Eur J Med Chem, 2017).

Assays:
[1] = Inhibition of carboxylesterase (unknown origin) using 4-nitrophenyl acetate as substrate by UV-Vis spectrophotometer; design: species or system Homo sapiens
How it was run: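 Read-out was 4-nitrophenol released by CaE hydrolysis of 1.0 mmol/L 4-nitrophenyl acetate, measured at 405 nm. Reactions ran in 100 mmol/L potassium phosphate buffer, pH 8.0, at 25 °C. CaE activity was taken as proportional to 4-nitrophenol concentration.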

Acetylcholinesterase [2] = target: T1, Acetylcholinesterase (Homo sapiens, UniProt P22303); test: Inhibition of acetylcholinesterase (unknown origin) using acetylthiocholine iodide as substrate after 25 mins by Ellmann method
How it was run: (§1)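 Modified Ellman assay, triplicate. Compounds dissolved in Tween 80, diluted with water to five concentrations. Mix: enzyme […], substrate (acetylthiocholine iodide or butyrylthiocholine iodide) and test compound in phosphoric acid buffer, pH 8.0, 0.1 mol/L. Incubated 25 min at 30 °C, then terminated. IC50 reported as mean ± SD of three experiments.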

Cholinesterase = Cholinesterase (Homo sapiens, UniProt P06276); test: Inhibition of butyrylcholinesterase (unknown origin) using butyrylthiocholine iodide as substrate after 25 mins by Ellmann method; how it was run: as §1
Homo sapiens = species on record: Homo sapiens; test: Selectivity index, ratio of IC50 for butyrylcholinesterase (unknown origin) to IC50 for acetylcholinesterase (unknown origin)
[3] = Octanol-water partition coefficient, log P of the compound at pH 7.4 by shake flask method; assay type: physicochemical
How it was run: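 Shake flask partition between octanol and PBS (pH 7.4). Mixture shaken at 37 °C overnight, then centrifuged at 2000 rpm for 20 min. Phases analysed by C18 HPLC with methanol-0.1% TEA (85:15, v/v) at 1.0 mL/min and 32 °C, detection at 322 nm. Run in triplicate, log P calculated.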

Acetylcholinesterase [4] = target: T1, Acetylcholinesterase; test: Potency index, ratio of rivastigmine IC50 to compound IC50 for acetylcholinesterase (unknown origin)
[5] = compound: COc1cc(/C=C/C(=O)Nc2ccccc2)ccc1OCCCCCCN1CCCCC1; test: Mixed type inhibition of acetylcholinesterase (unknown origin) assessed as Km for substrate at 0.18 uM using acetylthiocholine iodide as substrate by Michaelis-Menten plot analysis (reference value: 5.99 mM); conditions: Homo sapiens
[6] = compound: COc1cc(/C=C/C(=O)Nc2ccccc2)ccc1OCCCCCCN1CCCCC1; test: Mixed type inhibition of acetylcholinesterase (unknown origin) assessed as enzyme Vmax at 0.18 uM using acetylthiocholine iodide as substrate by Michaelis-Menten plot analysis (reference value: 0.027 deltaA/min); conditions: Homo sapiens
[7] = compound: COc1cc(/C=C/C(=O)Nc2ccccc2)ccc1OCCCCCCN1CCCCC1; test: Mixed type inhibition of acetylcholinesterase (unknown origin) assessed as Km for substrate at 0.41 uM using acetylthiocholine iodide as substrate by Michaelis-Menten plot analysis (reference value: 5.99 mM); conditions: Homo sapiens
[8] = compound: COc1cc(/C=C/C(=O)Nc2ccccc2)ccc1OCCCCCCN1CCCCC1; test: Mixed type inhibition of acetylcholinesterase (unknown origin) assessed as Km for substrate at 0.82 uM using acetylthiocholine iodide as substrate by Michaelis-Menten plot analysis (reference value: 5.99 mM); conditions: Homo sapiens
[9] = compound: COc1cc(/C=C/C(=O)Nc2ccccc2)ccc1OCCCCCCN1CCCCC1; test: Mixed type inhibition of acetylcholinesterase (unknown origin) assessed as enzyme Vmax at 0.41 uM using acetylthiocholine iodide as substrate by Michaelis-Menten plot analysis (reference value: 0.027 deltaA/min); conditions: Homo sapiens
[10] = compound: COc1cc(/C=C/C(=O)Nc2ccccc2)ccc1OCCCCCCN1CCCCC1; test: Mixed type inhibition of acetylcholinesterase (unknown origin) assessed as enzyme Vmax at 0.82 uM using acetylthiocholine iodide as substrate by Michaelis-Menten plot analysis (reference value: 0.027 deltaA/min); conditions: Homo sapiens

Cholinesterase, sequence (P06276 whole entry): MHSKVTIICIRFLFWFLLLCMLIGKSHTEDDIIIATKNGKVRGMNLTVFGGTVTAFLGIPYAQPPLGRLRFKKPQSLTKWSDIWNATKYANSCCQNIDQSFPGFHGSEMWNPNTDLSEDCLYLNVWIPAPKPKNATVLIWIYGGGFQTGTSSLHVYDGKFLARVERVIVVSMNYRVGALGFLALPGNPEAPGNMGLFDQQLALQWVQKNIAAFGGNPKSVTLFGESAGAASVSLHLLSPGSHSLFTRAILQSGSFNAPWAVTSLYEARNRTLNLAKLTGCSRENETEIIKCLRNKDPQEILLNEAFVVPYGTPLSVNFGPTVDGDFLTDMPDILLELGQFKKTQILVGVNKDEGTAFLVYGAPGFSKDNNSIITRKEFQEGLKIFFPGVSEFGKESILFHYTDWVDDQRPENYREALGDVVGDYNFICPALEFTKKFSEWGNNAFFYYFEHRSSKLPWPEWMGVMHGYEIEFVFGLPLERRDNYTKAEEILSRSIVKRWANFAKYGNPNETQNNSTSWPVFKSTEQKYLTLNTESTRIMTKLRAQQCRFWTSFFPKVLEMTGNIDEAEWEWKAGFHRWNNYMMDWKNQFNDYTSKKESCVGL

## COc1cc(/C=C/C(=O)Nc2ccccc2)ccc1OCCCN1CCCC1
[1]
  IC50: > 500 µM
Acetylcholinesterase [2]
  IC50: 37.1 µM
Cholinesterase
  IC50: 14.2 µM
Homo sapiens
  Ratio IC50: 0.38
[3]
  logD: 1.57

## COc1cc(/C=C/C(=O)Nc2ccccc2)ccc1OCCCCCCCCN(C)C
[1]
  IC50: > 500 µM
Acetylcholinesterase [2]
  IC50: 8.95 µM
Cholinesterase
  IC50: 10.4 µM
Homo sapiens
  Ratio IC50: 1.16
[3]
  logD: 1.74

## COc1cc(/C=C/C(=O)Nc2ccccc2)ccc1OCCCCCCCCCCN(C)C
[1]
  IC50: > 500 µM
Acetylcholinesterase [2]
  IC50: 9.93 µM
Cholinesterase
  IC50: 20.6 µM
Homo sapiens
  Ratio IC50: 2.07
[3]
  logD: 1.8

## COc1cc(/C=C/C(=O)Nc2ccccc2)ccc1OCCCCCCCCCCN1CCCC1
[1]
  IC50: > 500 µM
Acetylcholinesterase [2]
  IC50: 13.5 µM
Cholinesterase
  IC50: 2.99 µM
Homo sapiens
  Ratio IC50: 0.22
[3]
  logD: 1.86

## CCOC(=O)/C=C/c1ccc(OCCCCCCN2CCCCC2)c(OC)c1
[1]
  IC50: > 500 µM
Acetylcholinesterase [2]
  IC50: 2.65 µM
Cholinesterase
  IC50: 41.8 µM
Homo sapiens
  Ratio IC50: 15.8
[3]
  logD: 1.81

## CCN(CC)CCCCCCOc1ccc(/C=C/C(=O)Nc2ccccc2)cc1OC
[1]
  IC50: > 500 µM
Acetylcholinesterase [2]
  IC50: 1.83 µM
Cholinesterase
  IC50: 4.86 µM
Homo sapiens
  Ratio IC50: 2.66
[3]
  logD: 1.7

## COc1cc(/C=C/C(=O)Nc2ccccc2)ccc1O
[1]
  IC50: > 500 µM
Acetylcholinesterase [2]
  IC50: > 500 µM
Cholinesterase
  IC50: > 500 µM
[3]
  logD: 1.42

## COc1cc(/C=C/C(=O)Nc2ccccc2)ccc1OCCCCCCN1CCCC1
[1]
  IC50: > 500 µM
Acetylcholinesterase [2]
  IC50: 1.11 µM
Cholinesterase
  IC50: 2.23 µM
Homo sapiens
  Ratio IC50: 2.01
[3]
  logD: 1.76
Acetylcholinesterase [4]
  Ratio IC50: 9

## CCOC(=O)/C=C/c1ccc(OCCCCCCN2CCCC2)c(OC)c1
[1]
  IC50: > 500 µM
Acetylcholinesterase [2]
  IC50: 5.05 µM
Cholinesterase
  IC50: 377 µM
Homo sapiens
  Ratio IC50: 74.6
[3]
  logD: 1.82

## CCN(CC)CCOc1ccc(/C=C/C(=O)Nc2ccccc2)cc1OC
[1]
  IC50: > 500 µM
Acetylcholinesterase [2]
  IC50: 41.1 µM
Cholinesterase
  IC50: 11.5 µM
Homo sapiens
  Ratio IC50: 0.28
[3]
  logD: 1.53

## CCN(CC)CCCOc1ccc(/C=C/C(=O)Nc2ccccc2)cc1OC
[1]
  IC50: > 500 µM
Acetylcholinesterase [2]
  IC50: 23.7 µM
Cholinesterase
  IC50: 16.9 µM
Homo sapiens
  Ratio IC50: 0.71
[3]
  logD: 1.57

## CCN(C)C(=O)Oc1cccc([C@H](C)N(C)C)c1 [RIVASTIGMINE]
[1]
  IC50: 31.1 µM
[3]
  logD: 1.68

## COc1cc(/C=C/C(=O)Nc2ccccc2)ccc1OCCN(C)C
[1]
  IC50: > 500 µM
Acetylcholinesterase [2]
  IC50: 23.2 µM
Cholinesterase
  IC50: 23.3 µM
Homo sapiens
  Ratio IC50: 1
[3]
  logD: 1.5

## CCN(CC)CCCCCOc1ccc(/C=C/C(=O)Nc2ccccc2)cc1OC
[1]
  IC50: > 500 µM
Acetylcholinesterase [2]
  IC50: 19 µM
Cholinesterase
  IC50: 22.1 µM
Homo sapiens
  Ratio IC50: 1.17
[3]
  logD: 1.63

## COc1cc(/C=C/C(=O)Nc2ccccc2)ccc1OCCCCN1CCCC1
[1]
  IC50: > 500 µM
Acetylcholinesterase [2]
  IC50: 24.4 µM
Cholinesterase
  IC50: 3.83 µM
Homo sapiens
  Ratio IC50: 0.16
[3]
  logD: 1.6

## COc1cc(/C=C/C(=O)Nc2ccccc2)ccc1OCCN1CCCCC1
[1]
  IC50: > 500 µM
Acetylcholinesterase [2]
  IC50: 19.4 µM
Cholinesterase
  IC50: 2.34 µM
Homo sapiens
  Ratio IC50: 0.12
[3]
  logD: 1.56

## CCN(CC)CCCCCCCCOc1ccc(/C=C/C(=O)O)cc1OC
[1]
  IC50: > 500 µM
Acetylcholinesterase [2]
  IC50: 3.18 µM
Cholinesterase
  IC50: 302 µM
Homo sapiens
  Ratio IC50: 95.1
[3]
  logD: 1.51

## COc1cc(/C=C/C(=O)Nc2ccccc2)ccc1OCCCCCN1CCCC1
[1]
  IC50: > 500 µM
Acetylcholinesterase [2]
  IC50: 6.21 µM
Cholinesterase
  IC50: 4.78 µM
Homo sapiens
  Ratio IC50: 0.77
[3]
  logD: 1.64

B1: Acetylcholinesterase (Homo sapiens), P22303 (protein)
chain: MRPPQCLLHTPSLASPLLLLLLWLLGGGVGAEGREDAELLVTVRGGRLRGIRLKTPGGPVSAFLGIPFAEPPMGPRRFLPPEPKQPWSGVVDATTFQSVCYQYVDTLYPGFEGTEMWNPNRELSEDCLYLNVWTPYPRPTSPTPVLVWIYGGGFYSGASSLDVYDGRFLVQAERTVLVSMNYRVGAFGFLALPGSREAPGNVGLLDQRLALQWVQENVAAFGGDPTSVTLFGESAGAASVGMHLLSPPSRGLFHRAVLQSGAPNGPWATVGMGEARRRATQLAHLVGCPPGGTGGNDTELVACLRTRPAQVLVNHEWHVLPQESVFRFSFVPVVDGDFLSDTPEALINAGDFHGLQVLVGVVKDEGSYFLVYGAPGFSKDNESLISRAEFLAGVRVGVPQVSDLAAEAVVLHYTDWLHPEDPARLREALSDVVGDHNVVCPVAQLAGRLAAQGARVYAYVFEHRASTLSWPLWMGVPHGYEIEFIFGIPLDPSRNYTAEEKIFAQRLMRYWANFARTGDPNEPRDPKAPQWPPYTAGAQQYVSLDLRPLEVRRGLRAQACAFWNRFLPKLLSATDTLDEAERQWKAEFHRWSSYMVHWKNQFDHYSKQDRCSDL
[5]
  Km: 6.69 mM
[6]
  Vmax: 0.023 deltaA/min
[7]
  Km: 7.71 mM
[8]
  Km: 8.85 mM
[9]
  Vmax: 0.019 deltaA/min
[10]
  Vmax: 0.015 deltaA/min
